Measured values as given in ChEMBL document CHEMBL2169767 (J Med Chem, 2012).
Where a SMILES comes first, the peptide text is derived from it. [ ]: non-standard residue; d: D form. d1Nal = N[C@H](Cc1cccc2ccccc12)C(=O)O; Phg = N[C@H](C(=O)O)c1ccccc1

Columns and labels:
[1] = target: T1, Growth hormone secretagogue receptor type 1 (Homo sapiens, UniProt Q92847); experiment: Activation of human ghrelin receptor expressed in COS 7 cells using [2-3H]myo-inositol by inositol triphosphate turnover assay; assay type: functional, cell-based
T1 sequence (Q92847 whole entry): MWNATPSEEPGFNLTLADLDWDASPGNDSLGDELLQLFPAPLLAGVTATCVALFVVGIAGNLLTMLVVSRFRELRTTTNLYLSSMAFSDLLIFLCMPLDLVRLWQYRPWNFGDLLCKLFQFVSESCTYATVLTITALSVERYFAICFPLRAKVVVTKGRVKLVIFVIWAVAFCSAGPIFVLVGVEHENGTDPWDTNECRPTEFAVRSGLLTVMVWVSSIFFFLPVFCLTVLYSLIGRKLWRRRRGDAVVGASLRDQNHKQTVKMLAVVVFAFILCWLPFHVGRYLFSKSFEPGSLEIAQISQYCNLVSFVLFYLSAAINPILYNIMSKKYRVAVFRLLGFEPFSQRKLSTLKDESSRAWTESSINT
Summary of the method: (§1)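 Stimulated with seven to nine peptide concentrations, stopped by aspirating medium. Lysate supernatant purified on anion-exchange resin. Emax = difference between constitutive activity and activity at maximal peptide effect; EC50 = half-maximal concentration.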

[2] = target: T1, Growth hormone secretagogue receptor type 1; experiment: Ratio of EC50 of ghrelin to EC50 of compound at human ghrelin receptor expressed in COS 7 cells using [2-3H]myo-inositol by inositol triphosphate turnover assay; assay type: functional, cell-based
[3] = target: T1, Growth hormone secretagogue receptor type 1; experiment: Displacement of [125I]-His-ghrelin from human ghrelin receptor expressed in COS7 cells incubated for 75 mins by scintillation counting based assay; assay type: cell-based, COS-7
[4] = target: Growth hormone secretagogue receptor type 1 (Homo sapiens, UniProt Q92847, S123A); experiment: Agonist activity at FLAG-tagged human ghrelin receptor Ser123:Ala mutant expressed in COS 7 cells using [2-3H]myo-inositol by inositol triphosphate turnover assay; assay type: functional, cell-based
Growth hormone secretagogue receptor type 1 (Homo sapiens, UniProt Q92847, S123A), sequence (Q92847 whole entry S123A): as the sequence (Q92847 whole entry) above, with S123A counted along it
Summary of the method: (§2)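 COS7 cells transiently or stably (hygromycin B 0.4 mg/mL) transfected with receptor; transient cells exposed 14 h to receptor DNA with metafectene. Day after transfection/seeding, labelled with [2-3H]myo-inositol (2 μCi/mL), then stimulated with seven to nine peptide concentrations; stopped by aspirating medium, lysate supernatant purified on anion-exchange resin. EC50 = half-maximal effect; Emax = difference between constitutive activity and maximal-effect activity.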

[5] = target: T1, Growth hormone secretagogue receptor type 1; experiment: Agonist activity at human ghrelin receptor expressed in COS 7 cells using [2-3H]myo-inositol by inositol triphosphate turnover assay relative to untreated control; assay type: functional, cell-based; summary of the method: as §1
[6] = target: Growth hormone secretagogue receptor type 1 (Homo sapiens, UniProt Q92847, F119S); experiment: Agonist activity at FLAG-tagged human ghrelin receptor Phe119:Ser mutant expressed in COS 7 cells using [2-3H]myo-inositol by inositol triphosphate turnover assay; assay type: functional, cell-based
Growth hormone secretagogue receptor type 1 (Homo sapiens, UniProt Q92847, F119S), sequence (Q92847 whole entry F119S): as the sequence (Q92847 whole entry) above, with F119S counted along it

[7] = target: T1, Growth hormone secretagogue receptor type 1; experiment: Agonist activity at FLAG-tagged human ghrelin receptor expressed in COS 7 cells using [2-3H]myo-inositol by inositol triphosphate turnover assay; assay type: functional, cell-based; summary of the method: as §2
Rattus norvegicus [8] = experiment: Toxicity in rat assessed as decrease in activity at 1 nmol, icv measured over 120 mins; assay type: organism-based; settings: in vivo, icv_or_intrathecal, 2 h
Rattus norvegicus [9] = experiment: Toxicity in rat assessed as decrease in water consumption at 1 nmol, icv measured over 120 mins; assay type: organism-based; settings: in vivo, icv_or_intrathecal, 2 h

Row | EC50 [1] | Ratio EC50 [2] | IC50 [3] | SMILES | other results
1 | > 1000 nM | – | – | CC(C)C[C@H](NC(=O)[C@H](CC(C)C)NC(=O)[C@@H](Cc1c[nH]c2ccccc12)NC(=O)[C@@H](NC(=O)[C@@H](Cc1cccc2ccccc12)NC(=O)[C@@H](N)CCCCN)c1ccccc1)C(N)=O (H-K[d1Nal][Phg][dW]LL-NH2) | –
2 | – | 9 | – | CC(C)C[C@H](NC(=O)[C@H](CC(C)C)NC(=O)[C@@H](Cc1ccc2ccccc2c1)NC(=O)[C@H](Cc1ccccc1)NC(=O)[C@@H](Cc1c[nH]c2ccccc12)NC(=O)[C@@H](N)CCCCN)C(N)=O | EC50 [4]: 6.7 nM; Ki [3]: 234 nM; Emax [5]: 156%; EC50 [6]: 13.4 nM; EC50 [7]: 7.2 nM
3 | > 1000 nM | – | – | CC(C)C[C@H](NC(=O)[C@H](CC(C)C)NC(=O)[C@@H](Cc1cccc2ccccc12)NC(=O)[C@H](Cc1ccccc1)NC(=O)[C@@H](Cc1cccc2ccccc12)NC(=O)[C@@H](N)CCCCN)C(N)=O | –
4 | – | 12.8 | – | CC(C)C[C@H](NC(=O)[C@H](CC(C)C)NC(=O)[C@@H](Cc1cccc2ccccc12)NC(=O)[C@H](Cc1ccccc1)NC(=O)[C@@H](Cc1c[nH]c2ccccc12)NC(=O)[C@@H](N)CCCCN)C(N)=O | Ki [3]: 247 nM; Emax [5]: 54%

The next lines start with the molecule.

Row | SMILES | EC50 [1] | Ratio EC50 [2] | IC50 [3] | other results
5 | CC(C)C[C@H](NC(=O)[C@H](CC(C)C)NC(=O)[C@H](NC(=O)[C@H](Cc1ccccc1)NC(=O)[C@@H](Cc1c[nH]c2ccccc12)NC(=O)[C@@H](N)CCCCN)C(c1ccccc1)c1ccccc1)C(N)=O | > 1000 nM | > 700 | ≥ 1000 nM | –
6 | CC(C)C[C@H](NC(=O)[C@H](CC(C)C)NC(=O)[C@@H](Cc1ccc(-c2ccccc2)cc1)NC(=O)[C@H](Cc1ccccc1)NC(=O)[C@@H](Cc1c[nH]c2ccccc12)NC(=O)[C@@H](N)CCCCN)C(N)=O | > 1000 nM | > 700 | ≥ 1000 nM | –
7 | CC(C)C[C@H](NC(=O)[C@H](CC(C)C)NC(=O)[C@@H](Cc1c[nH]c2ccccc12)NC(=O)[C@H](Cc1ccccc1)NC(=O)[C@@H](Cc1cccc2ccccc12)NC(=O)[C@@H](N)CCCCN)C(N)=O | – | – | – | Activity (Rattus norvegicus [8]): Toxic; Activity (Rattus norvegicus [9]): Toxic
8 | CC(C)C[C@H](NC(=O)[C@H](CC(C)C)NC(=O)[C@@H](Cc1ccc(C(=O)c2ccccc2)cc1)NC(=O)[C@H](Cc1ccccc1)NC(=O)[C@@H](Cc1c[nH]c2ccccc12)NC(=O)[C@@H](N)CCCCN)C(N)=O | > 1000 nM | > 700 | ≥ 1000 nM | –
